Test results published in the M2OR odorant receptor database.

Legend:
Settings in all cases: stereoisomer not certain
UniProt Q8VG27 = molecular target: T1, UniProt Q8VG27
T1 sequence (whole entry): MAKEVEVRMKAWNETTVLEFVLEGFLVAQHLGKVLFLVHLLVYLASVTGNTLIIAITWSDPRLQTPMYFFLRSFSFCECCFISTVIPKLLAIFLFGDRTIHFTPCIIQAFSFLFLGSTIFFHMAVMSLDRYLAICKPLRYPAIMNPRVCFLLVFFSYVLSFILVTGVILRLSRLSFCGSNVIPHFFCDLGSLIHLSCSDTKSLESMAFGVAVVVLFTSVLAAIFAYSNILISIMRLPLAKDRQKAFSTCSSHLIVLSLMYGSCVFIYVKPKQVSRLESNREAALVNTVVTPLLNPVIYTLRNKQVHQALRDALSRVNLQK
Procedure, shortened: (§1)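 Assay methods differ from source to source, frequently being transient luciferase assays in mammalian cell lines. For each receptor–molecule pair, the label responsive (active) applies when the original authors judged the measured signal statistically different from baseline, and non-responsive (inactive) applies otherwise.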

UniProt Q8VG28 = molecular target: UniProt Q8VG28
Sequence of UniProt Q8VG28 (Q8VG28 as listed by the source): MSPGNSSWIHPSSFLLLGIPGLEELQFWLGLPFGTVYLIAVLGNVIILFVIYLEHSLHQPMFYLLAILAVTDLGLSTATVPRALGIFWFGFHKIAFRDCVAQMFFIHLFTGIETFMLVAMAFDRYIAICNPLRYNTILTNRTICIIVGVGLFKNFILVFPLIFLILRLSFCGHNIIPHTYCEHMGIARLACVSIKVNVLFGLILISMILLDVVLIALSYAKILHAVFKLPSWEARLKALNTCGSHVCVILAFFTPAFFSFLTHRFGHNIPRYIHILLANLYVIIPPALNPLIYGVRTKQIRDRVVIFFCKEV
Procedure, shortened: as §1

UniProt Q8VG49 = molecular target: T2, UniProt Q8VG49
T2 sequence (whole entry): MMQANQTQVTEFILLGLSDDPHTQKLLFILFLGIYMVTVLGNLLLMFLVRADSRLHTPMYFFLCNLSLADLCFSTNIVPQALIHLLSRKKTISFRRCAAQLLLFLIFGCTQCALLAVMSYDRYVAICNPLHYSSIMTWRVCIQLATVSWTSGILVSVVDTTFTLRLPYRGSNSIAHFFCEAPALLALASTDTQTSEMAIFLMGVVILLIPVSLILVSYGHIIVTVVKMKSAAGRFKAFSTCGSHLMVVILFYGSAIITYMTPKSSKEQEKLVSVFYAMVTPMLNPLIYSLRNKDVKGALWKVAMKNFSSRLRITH
Procedure, shortened: as §1

UniProt Q8VG53 = molecular target: T3, UniProt Q8VG53
T3 sequence (whole entry): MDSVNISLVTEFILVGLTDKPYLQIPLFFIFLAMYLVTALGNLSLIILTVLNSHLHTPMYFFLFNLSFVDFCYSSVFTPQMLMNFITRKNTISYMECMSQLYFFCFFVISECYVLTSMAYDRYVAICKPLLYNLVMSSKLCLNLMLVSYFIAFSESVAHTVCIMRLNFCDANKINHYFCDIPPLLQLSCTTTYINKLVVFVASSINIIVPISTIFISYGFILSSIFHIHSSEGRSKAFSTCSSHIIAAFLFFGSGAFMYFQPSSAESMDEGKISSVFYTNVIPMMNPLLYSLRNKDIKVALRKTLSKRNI
Procedure, shortened: as §1

UniProt Q8VG64 = molecular target: T4, UniProt Q8VG64
T4 sequence (whole entry): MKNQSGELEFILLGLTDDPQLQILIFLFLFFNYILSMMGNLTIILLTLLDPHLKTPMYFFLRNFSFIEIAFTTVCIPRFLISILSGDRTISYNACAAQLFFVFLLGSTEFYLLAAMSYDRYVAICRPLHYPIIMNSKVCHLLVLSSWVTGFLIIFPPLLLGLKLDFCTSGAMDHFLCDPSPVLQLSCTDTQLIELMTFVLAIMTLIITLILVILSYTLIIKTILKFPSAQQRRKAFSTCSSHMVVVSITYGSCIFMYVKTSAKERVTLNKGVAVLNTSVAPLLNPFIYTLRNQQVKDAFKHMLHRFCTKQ
Procedure, shortened: as §1

UniProt Q8VG77 = molecular target: T5, UniProt Q8VG77
T5 sequence (whole entry): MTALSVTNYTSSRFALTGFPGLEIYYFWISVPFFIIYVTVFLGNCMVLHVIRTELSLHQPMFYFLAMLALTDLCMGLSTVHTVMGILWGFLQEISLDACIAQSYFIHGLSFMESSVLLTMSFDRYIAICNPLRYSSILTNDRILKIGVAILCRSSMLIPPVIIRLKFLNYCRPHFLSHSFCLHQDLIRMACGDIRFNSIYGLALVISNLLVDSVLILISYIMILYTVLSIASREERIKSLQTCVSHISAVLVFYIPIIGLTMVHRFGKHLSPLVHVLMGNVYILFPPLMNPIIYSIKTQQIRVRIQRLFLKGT
Procedure, shortened: as §1

UniProt Q8VG96 = molecular target: T6, UniProt Q8VG96
T6 sequence (whole entry): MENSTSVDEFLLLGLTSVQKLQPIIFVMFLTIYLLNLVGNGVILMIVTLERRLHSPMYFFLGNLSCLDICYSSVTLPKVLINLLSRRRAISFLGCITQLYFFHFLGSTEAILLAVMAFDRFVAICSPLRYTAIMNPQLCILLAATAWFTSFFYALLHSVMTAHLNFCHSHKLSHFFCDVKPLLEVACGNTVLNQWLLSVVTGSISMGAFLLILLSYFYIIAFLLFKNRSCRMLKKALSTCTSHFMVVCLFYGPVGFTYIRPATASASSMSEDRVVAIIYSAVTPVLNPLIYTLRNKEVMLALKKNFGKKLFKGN
Procedure, shortened: as §1

UniProt Q8VGB9 = molecular target: T7, UniProt Q8VGB9
T7 sequence (whole entry): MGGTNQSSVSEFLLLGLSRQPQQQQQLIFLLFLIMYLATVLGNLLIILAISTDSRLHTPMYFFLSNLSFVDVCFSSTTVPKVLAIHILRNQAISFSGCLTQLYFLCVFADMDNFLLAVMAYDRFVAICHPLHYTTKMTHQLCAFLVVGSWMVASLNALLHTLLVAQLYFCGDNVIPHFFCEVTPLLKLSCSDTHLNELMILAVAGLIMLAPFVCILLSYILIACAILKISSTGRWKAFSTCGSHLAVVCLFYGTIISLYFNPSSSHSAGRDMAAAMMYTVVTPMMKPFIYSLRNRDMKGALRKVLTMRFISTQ
Procedure, shortened: as §1

UniProt Q8VGC6 = molecular target: T8, UniProt Q8VGC6
T8 sequence (whole entry): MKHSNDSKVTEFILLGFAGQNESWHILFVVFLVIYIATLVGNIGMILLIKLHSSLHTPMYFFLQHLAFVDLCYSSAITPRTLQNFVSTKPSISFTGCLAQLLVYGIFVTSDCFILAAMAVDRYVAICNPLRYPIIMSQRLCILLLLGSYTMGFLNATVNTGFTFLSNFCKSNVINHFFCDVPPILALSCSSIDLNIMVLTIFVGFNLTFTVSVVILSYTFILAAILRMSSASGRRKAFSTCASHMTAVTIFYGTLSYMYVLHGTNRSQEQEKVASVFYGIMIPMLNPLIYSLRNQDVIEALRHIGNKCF
Procedure, shortened: as §1

UniProt Q8VGD7 = molecular target: T9, UniProt Q8VGD7
T9 sequence (whole entry): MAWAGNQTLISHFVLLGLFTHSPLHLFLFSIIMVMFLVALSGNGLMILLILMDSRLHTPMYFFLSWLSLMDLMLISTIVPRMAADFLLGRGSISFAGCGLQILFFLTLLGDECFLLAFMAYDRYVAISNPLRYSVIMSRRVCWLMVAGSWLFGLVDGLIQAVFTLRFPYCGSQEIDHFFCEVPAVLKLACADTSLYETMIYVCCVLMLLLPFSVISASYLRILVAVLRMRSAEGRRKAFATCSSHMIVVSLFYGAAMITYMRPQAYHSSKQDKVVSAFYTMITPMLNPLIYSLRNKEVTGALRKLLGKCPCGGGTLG
Procedure, shortened: as §1

UniProt Q8VGH1 = molecular target: T10, UniProt Q8VGH1
T10 sequence (whole entry): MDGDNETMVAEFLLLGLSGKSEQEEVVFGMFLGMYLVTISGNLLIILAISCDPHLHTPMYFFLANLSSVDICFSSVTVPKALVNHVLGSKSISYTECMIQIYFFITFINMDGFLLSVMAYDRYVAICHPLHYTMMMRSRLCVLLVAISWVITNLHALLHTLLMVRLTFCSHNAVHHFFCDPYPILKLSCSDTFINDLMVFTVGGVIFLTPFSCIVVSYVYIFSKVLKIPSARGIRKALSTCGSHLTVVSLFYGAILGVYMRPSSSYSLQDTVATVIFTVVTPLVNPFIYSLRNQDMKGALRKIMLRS
Procedure, shortened: as §1

UniProt Q8VGJ1 = molecular target: T11, UniProt Q8VGJ1
T11 sequence (whole entry): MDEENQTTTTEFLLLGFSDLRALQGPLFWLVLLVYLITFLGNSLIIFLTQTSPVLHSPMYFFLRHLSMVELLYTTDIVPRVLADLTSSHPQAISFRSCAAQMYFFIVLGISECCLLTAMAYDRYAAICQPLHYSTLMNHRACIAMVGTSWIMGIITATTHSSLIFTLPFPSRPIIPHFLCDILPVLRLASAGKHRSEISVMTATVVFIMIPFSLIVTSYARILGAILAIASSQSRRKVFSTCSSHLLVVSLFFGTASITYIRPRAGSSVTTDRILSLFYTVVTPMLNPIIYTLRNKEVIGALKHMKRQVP
Procedure, shortened: as §1

UniProt Q8VGJ3 = molecular target: T12, UniProt Q8VGJ3
T12 sequence (whole entry): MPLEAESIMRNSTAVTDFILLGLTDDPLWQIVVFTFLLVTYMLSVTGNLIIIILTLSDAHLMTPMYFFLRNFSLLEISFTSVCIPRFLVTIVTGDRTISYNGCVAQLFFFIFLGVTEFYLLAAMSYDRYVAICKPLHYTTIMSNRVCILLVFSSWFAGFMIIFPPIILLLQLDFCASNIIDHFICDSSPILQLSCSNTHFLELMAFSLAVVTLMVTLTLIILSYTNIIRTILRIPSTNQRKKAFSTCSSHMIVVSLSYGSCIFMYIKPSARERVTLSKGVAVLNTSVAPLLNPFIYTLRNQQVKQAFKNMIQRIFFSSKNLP
Procedure, shortened: as §1

UniProt Q8VGJ5 = molecular target: T13, UniProt Q8VGJ5
T13 sequence (whole entry): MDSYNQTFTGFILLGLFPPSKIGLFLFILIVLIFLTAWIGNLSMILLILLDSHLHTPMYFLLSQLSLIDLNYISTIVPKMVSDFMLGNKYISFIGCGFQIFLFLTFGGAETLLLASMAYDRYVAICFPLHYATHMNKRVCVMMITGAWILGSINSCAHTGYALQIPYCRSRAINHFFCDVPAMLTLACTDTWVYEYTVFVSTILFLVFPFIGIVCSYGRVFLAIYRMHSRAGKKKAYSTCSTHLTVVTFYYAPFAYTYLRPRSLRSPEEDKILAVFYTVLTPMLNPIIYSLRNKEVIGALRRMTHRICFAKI
Procedure, shortened: as §1

UniProt Q8VGL0 = molecular target: T14, UniProt Q8VGL0
T14 sequence (whole entry): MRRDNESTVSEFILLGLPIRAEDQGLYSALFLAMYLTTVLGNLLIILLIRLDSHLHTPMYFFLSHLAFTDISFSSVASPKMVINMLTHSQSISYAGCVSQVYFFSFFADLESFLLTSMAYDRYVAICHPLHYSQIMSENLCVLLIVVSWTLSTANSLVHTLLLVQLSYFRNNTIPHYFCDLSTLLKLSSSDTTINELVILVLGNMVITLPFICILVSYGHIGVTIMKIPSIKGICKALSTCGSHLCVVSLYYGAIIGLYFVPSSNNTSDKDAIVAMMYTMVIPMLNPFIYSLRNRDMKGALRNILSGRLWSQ
Procedure, shortened: as §1

UniProt Q8VGL7 = molecular target: T15, UniProt Q8VGL7
T15 sequence (whole entry): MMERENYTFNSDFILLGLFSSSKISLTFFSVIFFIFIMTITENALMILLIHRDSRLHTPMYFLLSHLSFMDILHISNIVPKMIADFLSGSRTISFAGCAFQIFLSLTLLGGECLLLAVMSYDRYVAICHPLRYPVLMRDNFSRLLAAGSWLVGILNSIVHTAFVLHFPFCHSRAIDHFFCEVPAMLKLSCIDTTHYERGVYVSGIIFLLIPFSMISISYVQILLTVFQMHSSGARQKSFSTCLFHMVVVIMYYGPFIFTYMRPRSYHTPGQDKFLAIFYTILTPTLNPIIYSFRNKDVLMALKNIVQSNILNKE
Procedure, shortened: as §1

Measured: odorant receptor agonist call

CCCCCCCCCO
active: UniProt Q8VGC6
inactive: UniProt Q8VG27 | UniProt Q8VG28 | UniProt Q8VG49 | UniProt Q8VG53 | UniProt Q8VG64 | UniProt Q8VG77 | UniProt Q8VG96 | UniProt Q8VGB9 | UniProt Q8VGD7 | UniProt Q8VGH1 | UniProt Q8VGJ1 | UniProt Q8VGJ3 | UniProt Q8VGJ5 | UniProt Q8VGL0 | UniProt Q8VGL7

CCCCC=O
inactive: UniProt Q8VG27 | UniProt Q8VG28 | UniProt Q8VG53 | UniProt Q8VG64 | UniProt Q8VGB9 | UniProt Q8VGC6 | UniProt Q8VGJ3 | UniProt Q8VGL0

CCCCCCCCCS
active: UniProt Q8VG49 | UniProt Q8VGC6
inactive: UniProt Q8VG27 | UniProt Q8VG53 | UniProt Q8VG64 | UniProt Q8VG77 | UniProt Q8VG96 | UniProt Q8VGB9 | UniProt Q8VGD7 | UniProt Q8VGH1 | UniProt Q8VGJ1 | UniProt Q8VGJ3 | UniProt Q8VGJ5 | UniProt Q8VGL0 | UniProt Q8VGL7

O=C1Cc2ccccc2O1
inactive: UniProt Q8VG27 | UniProt Q8VG49 | UniProt Q8VG53 | UniProt Q8VG64 | UniProt Q8VG77 | UniProt Q8VG96 | UniProt Q8VGB9 | UniProt Q8VGC6 | UniProt Q8VGD7 | UniProt Q8VGH1 | UniProt Q8VGJ1 | UniProt Q8VGJ3 | UniProt Q8VGJ5 | UniProt Q8VGL0 | UniProt Q8VGL7

O=C([O-])CCCCCCCC(=O)[O-].[H+].[H+]
inactive: UniProt Q8VG27 | UniProt Q8VG28 | UniProt Q8VG53 | UniProt Q8VG64 | UniProt Q8VGB9 | UniProt Q8VGC6 | UniProt Q8VGJ3 | UniProt Q8VGL0
